Data from ChEMBL document CHEMBL3232971, “Synthesis and in vitro evaluation of 12-(substituted aminomethyl) berberrubine derivatives as anti-diabetics” (2014).
Activity calls are given as the source filed them. No cut-off for these calls is given here.

Legend:
[1] = test system: 3T3-L1; assay: Reversal of high glucose-induced insulin resistance in mouse 3T3L1 cells assessed as relative sensitization rate at 10 umol/ml relative to rosiglitazone; format: functional
Summary of the method: (§1)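 Mouse 3T3-L1 preadipocytes were grown in high-glucose DMEM with 10% FBS and phenol red. At 90% confluence they were differentiated for 4 days with FBS, insulin, dexamethasone and IBMX. Cells were replated and kept 2 days in FBS medium. Insulin resistance was induced over 4 days with low insulin and high dexamethasone. Cells were then treated with sample in phenol red-free high-glucose DMEM, at three concentrations. Controls were normal differentiated cells (blank) and untreated insulin-resistant cells (negative); rosiglitazone was the positive control.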

[2] = test system: 3T3-L1; assay: Reversal of high glucose-induced insulin resistance in mouse 3T3L1 cells assessed as relative sensitization rate at 1 umol/ml relative to rosiglitazone; format: functional; summary of the method: as §1
[3] = test system: 3T3-L1; assay: Reversal of high glucose-induced insulin resistance in mouse 3T3L1 cells assessed as relative sensitization rate at 0.10 umol/ml relative to rosiglitazone; format: functional; summary of the method: as §1
[4] = test system: L6; assay: Increase in glucose transport in rat L6 cells assessed as sensitization rate at 10 umol/ml; format: functional
Summary of the method: (§2)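 Rat L6 myoblasts were grown 24 h in high-glucose DMEM with 10% FBS and phenol red. They were differentiated to myotubes in high-glucose DMEM with 2% FBS for 6–8 days, with medium changed every 48 h. Cells were then starved serum-free overnight, and 4–6 h without serum or glucose. Samples were added in serum-free DMEM with 20 mmol glucose for 16–24 h. Supernatant glucose was read by kit at OD 490 nm. Sensitization rate = (negative OD − sample OD)/(negative OD − blank OD) × 100%, tested at two concentrations.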

[5] = test system: L6; assay: Increase in glucose transport in rat L6 cells assessed as sensitization rate at 1 umol/ml; format: functional; summary of the method: as §2
[6] = test system: 3T3-L1; assay: Reversal of high glucose-induced insulin resistance in mouse 3T3L1 cells; format: functional, cell-based; summary of the method: as §1
[7] = test system: 3T3-L1; assay: Reversal of high glucose-induced insulin resistance in mouse 3T3L1 cells assessed as insulin sensitization relative to rosiglitazone; format: functional; summary of the method: as §1
[8] = test system: 3T3-L1; assay: Reversal of high glucose-induced insulin resistance in mouse 3T3L1 cells at 1 umol/ml; format: functional, cell-based; summary of the method: as §1

SMILES	Activity [1] [%]	Activity [2] [%]	Activity [3] [%]	Activity [4] [%]	Activity [5] [%]	Activity [6]	fold change (FC) [7]	Activity [8]
COc1cc(CN(Cc2ccccc2)Cc2ccccc2)c2cc3[n+](cc2c1O)CCc1cc2c(cc1-3)OCO2.[Cl-]	65.58	-9.51	-17.34	70.02	28.39	–	–	–
COc1ccc2cc3[n+](cc2c1OC)CCc1cc2c(cc1-3)OCO2.[Cl-] [BERBERINE CHLORIDE]	74.23	13.27	-2.93	43.28	21.3	–	–	–
COc1cc(CN(C)C)c2cc3[n+](cc2c1O)CCc1cc2c(cc1-3)OCO2.[Cl-]	51.59	-17.72	-16.79	78.5	51.3	–	–	–
COc1cc(CN2CCCCC2)c2cc3[n+](cc2c1O)CCc1cc2c(cc1-3)OCO2.[Cl-]	102.93	41.02	8.33	43.53	15.78	Dose-dependent effect	–	–
COc1cc(CN2CCN(C)CC2)c2cc3[n+](cc2c1O)CCc1cc2c(cc1-3)OCO2.[Cl-]	126.29	90.23	-1.09	48.55	41.9	Dose-dependent effect	1.26	Active
COc1cc(CN2CCN(C(=O)OC(C)(C)C)CC2)c2cc3[n+](cc2c1O)CCc1cc2c(cc1-3)OCO2.[Cl-]	107.3	3.14	-43.33	52.51	23.32	Dose-dependent effect	–	–
COc1cc(CN(c2ccccc2)c2ccccc2)c2cc3[n+](cc2c1O)CCc1cc2c(cc1-3)OCO2.[Cl-]	96.66	62.08	33.38	53.05	12.43	–	–	–
COc1cc(CN2CCOCC2)c2cc3[n+](cc2c1O)CCc1cc2c(cc1-3)OCO2.[Cl-]	115.14	68.72	28.22	57.22	26.16	Dose-dependent effect	–	–
COc1cc(CN2CCCC2)c2cc3[n+](cc2c1O)CCc1cc2c(cc1-3)OCO2.[Cl-]	73.15	-12.1	-22.09	40.73	7.95	–	–	–
CCN(CC)Cc1cc(OC)c(O)c2c[n+]3c(cc12)-c1cc2c(cc1CC3)OCO2.[Cl-]	75.63	23.48	2.03	48.83	5.81	–	–	–
COc1cc(CN(C(C)C)C(C)C)c2cc3[n+](cc2c1O)CCc1cc2c(cc1-3)OCO2.[Cl-]	112.25	28.02	-64.34	46.08	17.97	Dose-dependent effect	–	–
